Measurements published in ChEMBL document CHEMBL4689842, “EUbOPEN Chemogenomics Library wave 1” (2021).

System: HEK-293T
Test: Multiplex assay against HEK293T;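 as to Population Tubulin-Different-Phenotype (%): share of the cells with healthy nuclei that show this phenotype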
Format: toxicity, cell-based
Details: human
In short: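 Phenotypes for tubulin, mitochondrial mass and membrane permeability are expressed as per cents of healthy-nucleus cells. Cells were stained live at seeding with Hoechst33342, BioTracker Green Microtubule Cytoskeleton Dye, MitoTracker Red and Annexin V Alexa Fluor 680, then imaged after compound addition on a CQ1 microscope at 37°C and 5% CO2. Machine-learning gating in CellPathfinder separated Hoechst high-intensity objects from normal cells, divided normal cells by nuclear state (healthy, pyknosed, fragmented) and divided pyknosed cells into mitotic or apoptotic.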

[1] = 12 h, 1 µM, compound concentration 1 uM, replicate 1
[2] = 12 h, 1 µM, compound concentration 1 uM, replicate 2
[3] = 12 h, 10 µM, compound concentration 10 uM, replicate 1
[4] = 12 h, 10 µM, compound concentration 10 uM, replicate 2
[5] = 24 h, 1 µM, compound concentration 1 uM, replicate 1
[6] = 24 h, 1 µM, compound concentration 1 uM, replicate 2
[7] = 24 h, 10 µM, compound concentration 10 uM, replicate 1
[8] = 24 h, 10 µM, compound concentration 10 uM, replicate 2

SMILES: COc1ccc(-c2ccc3c(N4CCOCC4)nc(N4C[C@@H](C)O[C@@H](C)C4)nc3n2)cc1CO [Ku-0063794]
- Population Apoptotic (%) [1]: 17%
- Population Fragmented Nuclei (%) [1]: 21%
- Population Healthy Nuclei (%) [1]: 63%
- Population Hoechst High Intensity Objects (%) [1]: 20%
- Population Membrane Permeable-Phenotype (%) [1]: 6%
- Population Mitochondria Different-Phenotype (%) [1]: 3%
- Population Mitotic Cells (%) [1]: 82%
- Population Normal (%) [1]: 79%
- Population Pyknosed Nuclei (%) [1]: 14%
- Population Tubulin-Different-Phenotype (%) [1]: 3%
- Total Cell Count [1]: 492
- Population Apoptotic (%) [2]: 8%
- Population Fragmented Nuclei (%) [2]: 12%
- Population Healthy Nuclei (%) [2]: 82%
- Population Hoechst High Intensity Objects (%) [2]: 2%
- Population Membrane Permeable-Phenotype (%) [2]: 1%
- Population Mitochondria Different-Phenotype (%) [2]: 4%
- Population Mitotic Cells (%) [2]: 91%
- Population Normal (%) [2]: 97%
- Population Pyknosed Nuclei (%) [2]: 4%
- Population Tubulin-Different-Phenotype (%) [2]: 5%
- Total Cell Count [2]: 1701
- Population Apoptotic (%) [3]: 41%
- Population Fragmented Nuclei (%) [3]: 31%
- Population Healthy Nuclei (%) [3]: 63%
- Population Hoechst High Intensity Objects (%) [3]: 52%
- Population Membrane Permeable-Phenotype (%) [3]: 11%
- Population Mitochondria Different-Phenotype (%) [3]: 10%
- Population Mitotic Cells (%) [3]: 58%
- Population Normal (%) [3]: 47%
- Population Pyknosed Nuclei (%) [3]: 4%
- Population Tubulin-Different-Phenotype (%) [3]: 12%
- Total Cell Count [3]: 726
- Population Apoptotic (%) [4]: 40%
- Population Fragmented Nuclei (%) [4]: 11%
- Population Healthy Nuclei (%) [4]: 87%
- Population Hoechst High Intensity Objects (%) [4]: 27%
- Population Membrane Permeable-Phenotype (%) [4]: 4%
- Population Mitochondria Different-Phenotype (%) [4]: 15%
- Population Mitotic Cells (%) [4]: 60%
- Population Normal (%) [4]: 72%
- Population Pyknosed Nuclei (%) [4]: 1%
- Population Tubulin-Different-Phenotype (%) [4]: 17%
- Total Cell Count [4]: 1160
- Population Apoptotic (%) [5]: 19%
- Population Fragmented Nuclei (%) [5]: 19%
- Population Healthy Nuclei (%) [5]: 71%
- Population Hoechst High Intensity Objects (%) [5]: 11%
- Population Membrane Permeable-Phenotype (%) [5]: 8%
- Population Mitochondria Different-Phenotype (%) [5]: 2%
- Population Mitotic Cells (%) [5]: 80%
- Population Normal (%) [5]: 88%
- Population Pyknosed Nuclei (%) [5]: 8%
- Population Tubulin-Different-Phenotype (%) [5]: 7%
- Total Cell Count [5]: 554
- Population Apoptotic (%) [6]: 12%
- Population Fragmented Nuclei (%) [6]: 33%
- Population Healthy Nuclei (%) [6]: 64%
- Population Hoechst High Intensity Objects (%) [6]: 4%
- Population Membrane Permeable-Phenotype (%) [6]: 5%
- Population Mitochondria Different-Phenotype (%) [6]: 0%
- Population Mitotic Cells (%) [6]: 87%
- Population Normal (%) [6]: 95%
- Population Pyknosed Nuclei (%) [6]: 1%
- Population Tubulin-Different-Phenotype (%) [6]: 6%
- Total Cell Count [6]: 2828
- Population Apoptotic (%) [7]: 27%
- Population Fragmented Nuclei (%) [7]: 31%
- Population Healthy Nuclei (%) [7]: 65%
- Population Hoechst High Intensity Objects (%) [7]: 52%
- Population Membrane Permeable-Phenotype (%) [7]: 11%
- Population Mitochondria Different-Phenotype (%) [7]: 9%
- Population Mitotic Cells (%) [7]: 72%
- Population Normal (%) [7]: 47%
- Population Pyknosed Nuclei (%) [7]: 3%
- Population Tubulin-Different-Phenotype (%) [7]: 17%
- Total Cell Count [7]: 759
- Population Apoptotic (%) [8]: 12%
- Population Fragmented Nuclei (%) [8]: 26%
- Population Healthy Nuclei (%) [8]: 71%
- Population Hoechst High Intensity Objects (%) [8]: 24%
- Population Membrane Permeable-Phenotype (%) [8]: 9%
- Population Mitochondria Different-Phenotype (%) [8]: 4%
- Population Mitotic Cells (%) [8]: 88%
- Population Normal (%) [8]: 75%
- Population Pyknosed Nuclei (%) [8]: 2%
- Population Tubulin-Different-Phenotype (%) [8]: 32%
- Total Cell Count [8]: 1535
